From article PMC9233244 (Diabetes, 2022) come the findings set out here.

Assay type in all cases: in vivo, mouse
The test system of one test is WT and Gipr−/− mice. The test can be described thus: intraperitoneal glucose tolerance test in WT and Gipr−/− mice.
The next test deals with obese high-fat-fed mice. As to the kind of experiment: body weight and food intake in obese high-fat-fed mice.
The test system of test [1] is brain neuronal activity (cFos). The test can be described thus: whole-brain cFos analysis. To be noted: 120 min. The essentials:
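Chow-fed male C57BL/6J mice were acclimated with daily s.c. PBS for 4 days. On day 5 they received s.c. GIPR agonist (10 nmol/kg), PYY analog (100 nmol/kg), GDF15 (2 nmol/kg) or combinations. Mice were formalin-perfused 120 min post-dose, and brains were iDISCO+-cleared, cFos-immunostained (rabbit, 1:200), light-sheet imaged and registered. Counts came from voxel-based statistics within PBN_D/PBN_V hotspots defined by averaged PYY- and GDF15-group signal. Vehicle n = 8.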

[2] abbreviates: agent alone, dosed once daily, 72-h dosing period, n = 6 per group.

In the case of LAGIPRA, in the test with WT and Gipr−/− mice, the “blood glucose in intraperitoneal glucose tolerance test” value is recorded as “lowering blood glucose”. Further, the “weight loss in combination with the LAPYY analog” value in the test on obese high-fat-fed mice (LAGIPRA 10 nmol/kg plus LAPYY analog, once daily) was “only delivered greater weight loss in combination with a low dose of the LAPYY analog”. In the test on obese high-fat-fed mice (setting [2]), the body weight entry was “reduced” and the food intake result was “reduced”.

B1: GDF15: recombinant human GDF15, cytokine used as aversive agent (protein, UniProt Q99988 195-308, looked up)
Growth/differentiation factor …: ARARNGDHCPLGPGRCCRLHTVRASLEDLGWADWVLSPREVQVTMCIGACPSQFRAANMHAQIKTSLHRLKPDTVPAPCCVPASYNPMVLIQKTDTGVSLQTYDDLLAKDCHCI
Consider B1, for which, in test [1], the “number of cFos+ cells in the BST” value is on record as “increased numbers”; the “number of cFos+ cells in the NTS and DMX” value is “increased number”. For the same molecule, the “brain regions with decreased cFos expression” value in test [1] (GDF15 2 nmol/kg s.c., vs vehicle, n = 8) is given as “decreased cFos expression in nine regions”. In addition, the “brain regions with increased cFos expression” value in test [1] (GIPRA 10, PYY 100, GDF15 2 nmol/kg s.c., vs vehicle, n = 8) was “increased cFos expression in seven brain areas”.
